Measurements from different studies.
Protocols differ between the studies behind these lines.
Sample: Caco-2

SMILES	conditions	efflux ratio
CC[C@]1(O)C[C@@H]2CN(CCc3c([nH]c4ccccc34)[C@@](C(=O)OC)(c3cc4c(cc3OC)N(C)[C@H]3[C@@](O)(C(=O)OC)[C@H](OC(C)=O)[C@]5(CC)C=CCN6CC[C@]43[C@@H]65)C2)C1	10 µM, 2 h	13.5
Cc1ccc(N(c2ccc(NC(=O)CN(C)c3ccccc3N3CCCC3=O)cc2)C(C)C)cc1		2.3
CC(C)(N)COCC(=O)N1CCC[C@H](C(=O)NCc2nc(-c3ccc(C(F)(F)F)cc3)cs2)C1		240
O=c1c(O[C@@H]2O[C@H](CO)[C@H](O)[C@H](O)[C@H]2O)c(-c2ccc(O)c(O)c2)oc2cc(O)cc(O)c12	200 µg/mL	1.56
O=C(NCc1nc(-c2ccc(C(F)(F)F)cc2)cs1)[C@H]1CCCN(C(=O)COCCN2CCCCC2)C1		27
O=c1cc(-c2ccc(O)cc2)oc2c([C@@H]3O[C@H](CO)[C@@H](O)[C@H](O)[C@H]3O)c(O)cc(O)c12	200 µg/mL	1.28
NCCOCC(=O)N1CCC[C@H](C(=O)NCc2nc(-c3ccc(C(F)(F)F)cc3)cs2)C1		120
C[C@H]1O[C@@H](O[C@H]2[C@@H](O)C[C@H](O[C@H]3[C@@H](O)C[C@H](O[C@H]4CC[C@@]5(C)[C@H](CC[C@@H]6[C@@H]5C[C@@H](O)[C@]5(C)[C@@H](C7=CC(=O)OC7)CC[C@]65O)C4)O[C@@H]3C)O[C@@H]2C)C[C@H](O)[C@@H]1O	10 µM, 2 h	28.3
N#Cc1ccc(C[C@H](Nc2ncc(-c3ccc(F)cc3)o2)C(=O)N2CCc3ccccc32)cc1	100 µM, 2 h	19
CCCCCCOC(=O)NC(=N)c1ccc(NCc2nc3cc(C(=O)N(CCC(=O)OCC)c4ccccn4)ccc3n2C)cc1	5 µM, 2 h	510
O=C(NCc1nc(-c2ccc(C(F)(F)F)cc2)cs1)[C@H]1CCCN(C(=O)CO[C@H]2CCCNC2)C1		160
N#Cc1ccc(C[C@H](Nc2c(Nc3ccc(Br)cc3)c(=O)c2=O)C(=O)N2CCc3ccccc32)cc1	100 µM, 2 h	> 20
COc1cc(NC(=O)Cn2cc(Cl)c3cc(F)c(-c4cnn(C)c4)cc32)cc(OC)c1OC		18.2
